High-throughput results deposited in PubChem BioAssay by Johns Hopkins Ion Channel Center.
Only some compounds are listed: those with a hit (about 2.3% of all), similar ones and a draw of the others.
TRPC4 agonist: activators of mouse TRPC4 channel, primary screen, Fluo4 calcium, HEK293 TRPC4beta/mu-opioid cells | 310,000 tested, 0.49% active | B-score at 10 µM | Short transient receptor potential channel 4 (Mus musculus), Q9QUQ5 | Fluo4 calcium fluorescence; stronger effect = higher value;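 active = B-score above 5 SD of library B-scores, and initial fluorescence ratio not above library mean plus 5 SD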;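 also: positive B-score marks a calcium rise read as TRPC4 activation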
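Material: HEK293 stable line with TRPC4beta plus mu-opioid receptor; technique: Fluo4 calcium-sensitive dye fluorescence, kinetic, 1 Hz baseline; timing: Fluo4 dye loading 45 min at room temperature, 110 s recording; controls: assay buffer as low control, maximal DAMGO as high control; read-out: integrated baseline-normalised fluorescence ratio, converted to per-well B score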
TRPC6 act: mouse TRPC6 channel activators, primary screen, cell-based, HEK293, membrane potential dye | Short transient receptor potential channel 6 (Mus musculus), Q61143 | HEK293-TRPC6 membrane potential dye fluorescence; stronger effect = higher value | B-score at 10 µM | 310,000 tested, 0.13% active | AID 2550, 2010;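 active = B-score of the integrated fluorescence ratio above library mean plus 3 SD, and starting fluorescence ratio within library mean plus 5 SD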;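 also: higher score means more depolarization so channel activation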
TRPC4 potent: positive allosteric modulators of TRPC4, primary screen, cell-based, mouse TRPC4beta, HEK293 mu-opioid, Fluo-4 calcium | Short transient receptor potential channel 4 (Mus musculus), Q9QUQ5 | DAMGO EC20, Fluo-4 Ca2+ flux; stronger effect = higher value | B-score at 10 µM | 310,000 tested, 0.42% active;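 active = B-score of calcium response area above 5 SD of library B-scores, with initial fluorescence ratio within 5 SD of library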
TRPC4 inh: inhibitors of mouse TRPC4 channel, primary screen, Fluo4 calcium, HEK293 TRPC4beta/mu-opioid cells; Short transient receptor potential channel 4 (Mus musculus), Q9QUQ5; AID 2247, 2010; B-score at 10 µM; DAMGO-evoked Fluo4 calcium flux; stronger effect = lower value; 300,000 tested, 0.39% active;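 active = B-score over 3 SD under the library average, no early fluorescence shift, positive overall ratio signal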
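material = TRPC4beta/mu-opioid receptor HEK293 cell line | probe or stimulus = sequential submaximal and maximal DAMGO stimulation | compound dosing = one concentration per compound | measured by = Fluo4 Ca2+ flux fluorescence | evaluation = integrated fluorescence ratio relative to baseline, converted to per-well B score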
TRPC6 inh: mouse TRPC6 channel inhibitors, primary screen, cell-based, HEK293, membrane potential dye | B-score at 10 µM | 310,000 tested, 1.1% active | ACh-evoked depolarization; stronger effect = lower value | AID 2553, 2010 | Short transient receptor potential channel 6 (Mus musculus), Q61143;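 active = B-score under library mean minus 3 SD, initial fluorescence not abnormally high, positive integrated signal ratio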;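 also: B-score derived from integrated fluorescence ratio over the kinetic read; more negative B-score means stronger inhibition of depolarization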
TRPC4 spec 2: mouse TRPC4 off-target activity of TRPC6 inhibitors, second screen; 920 tested, 42% active; inhibition, % at 10 µM; HEK293 TRPC4/MOR, membrane potential dye fluorescence; channel activated by saturating DAMGO dose; AID 2776; shares compounds with TRPC6 inh;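 active = compounds whose fluorescence signal differed from control wells by over 3 SD, either direction, in both duplicate plates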
TRPC4 spec: mouse TRPC4 modulation by TRPC6 hits, confirmation, selectivity assay for TRPC6 inhibitor project, cell-based, HEK293 TRPC4/mu-opioid, membrane potential dye. shares compounds with TRPC6 inh. membrane potential fluorescence. activity change, negative = inhibition, % at 10 µM. 920 tested, 61% active. AID 2777, 2010;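 active = rise or fall in signal beyond 3 SD of buffer-only wells in both replicate plates, either sign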;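 also: integrated kinetic ratio of fluorescence range over baseline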
HEK293 MPD ctr 2-1: nonspecific membrane potential effects, parental HEK293, confirmation, counter-screen for TRPC6 inhibitor project, cell-based, second counter screen; parental HEK293 membrane potential dye fluorescence; maximal acetylcholine challenge after compound addition; signal change vs control, % at 10 µM; shares compounds with TRPC6 inh; 920 tested, 31% active;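 active = membrane potential signal moving either way by over 3 SD of the maximum-effect control, in both duplicate plates, meaning non-specific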
HEK293 MPD ctr-1: membrane potential modulation in parental HEK293, confirmation, counter-screen for TRPC6 inhibitor project, cell-based; shares compounds with TRPC6 inh; parental HEK293 membrane potential dye fluorescence; membrane potential signal change, % at 10 µM; 920 tested, 60% active; AID 2780, 2010;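 active = membrane potential signal shifting up or down by more than 3 SD of buffer-only wells, on both duplicate plates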
HEK293 MPD ctr-2: parental HEK293 membrane potential modulation, confirmation, counter-screen for TRPC6 modulator project, cell-based | membrane potential signal change, % at 10 µM | membrane potential dye fluorescence | 2,400 tested, 51% active | AID 488924, 2010 | shares compounds with TRPC6 inh;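 active = membrane potential signal moves up or down beyond 5 SD from buffer-only wells, on both duplicate plates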
HEK293 MPD ctr 2-2: parental HEK293 nonspecific activity of TRPC6 modulators, second screen. shares compounds with TRPC6 inh. AID 488926. membrane potential dye fluorescence; after compound, maximal acetylcholine stimulation. inhibition, % at 10 µM. 2,400 tested, 14% active;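 active = membrane potential signal drops by more than 5 SD from the mean control signal, in both duplicate plates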
TRPC4 ctr mod: TRPC4 modulation by TRPC6 hit compounds, confirmation, selectivity assay for TRPC6 modulator project, cell-based, HEK293 TRPC4/mu-opioid, membrane potential dye, mouse; shares compounds with TRPC6 inh; membrane potential fluorescence; percent change from control (negative = decrease, positive = increase), % at 10 µM; 2,400 tested, 69% active; AID 488927, 2010;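 active = membrane potential signal moved up or down beyond 5 SD of buffer control wells, in both duplicate plates, actives on both sides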
TRPC4/MOR inh 2: mouse TRPC4 off-target activity of TRPC6 modulators, second screen | 2,400 tested, 55% active | inhibition, % at 10 µM | HEK293 TRPC4/mu-opioid, membrane potential dye fluorescence; stimulated with maximal-effect DAMGO | AID 488928 | shares compounds with TRPC6 inh;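 active = drop in membrane potential signal beyond 5 SD of the control wells in both duplicate plates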;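 also: TRPC4 counter screen for TRPC6 hits run under conditions tuned for TRPC6 not TRPC4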
TRPC6 inh conf: mouse TRPC6 channel inhibitors, confirmation, HEK293 cells, membrane potential dye, duplicate. shares compounds with TRPC6 inh. ACh-evoked depolarization. inhibition, % at 10 µM. 3,300 tested, 43% active. AID 488960, 2010;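 active = fluorescence ratio falls more than 5 SD below the full-stimulation control mean, in both duplicate runs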;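 also: integrated fluorescence ratio of peak minus minimum over baseline after agonist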
TRPC6 act conf: mouse TRPC6 channel activators, confirmation, HEK293 cells, membrane potential dye, duplicate | shares compounds with TRPC6 inh | HEK293-TRPC6 membrane potential dye fluorescence, FDSS | activation, % at 10 µM | 2,800 tested, 11% active;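 active = ratio signal rise beyond 5 SD above unstimulated control wells' mean, seen in both duplicate runs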
A number is an active result; - = inactive; . = not tested or not shown; + = active, no number.

SMILES	TRPC4 agonist	TRPC6 act	TRPC4 potent	TRPC4 inh	TRPC6 inh	HEK293 MPD ctr-2	HEK293 MPD ctr 2-2	TRPC4 ctr mod	TRPC4/MOR inh 2	TRPC6 inh conf	TRPC6 act conf	others
CN1CCc2c(sc3c2C(=O)NC(c2cccs2)N3)C1 (stereo not given)	-	-	-	-	-	.	.	.	.	.	.
CN(C)c1ccc(N=C/C=C2\N(C)c3ccccc3C2(C)C)cc1	-	-	-	-	-6.6	-	-	-16%	53%	58%	-
Cc1cc(C)cc(N(CC(=O)NC(C)(C)C)C(=O)CNC(=O)c2cccs2)c1	-	-	-	-	-5.43	-	-	-	-	-	-
Cc1cccc2sc(N(CCCN(C)C)C(=O)c3cc4ccccc4oc3=O)nc12	-	-	-	-	-	.	.	.	.	.	.
O=C(c1ccc(Cl)c(S(=O)(=O)Nc2ccc(F)cc2)c1)N1CCN(c2ccccn2)CC1	-	-	-	-	-10.2	.	.	.	.	-	-	TRPC4 spec 2=-;TRPC4 spec=9.5%;HEK293 MPD ctr 2-1=-;HEK293 MPD ctr-1=4.3%
CC(C)c1nnc(NC(=O)c2cccs2)s1	-	-	-	-	-	.	.	.	.	.	.
COC(=O)c1cn(Cc2cc(OC)ccc2OC)cc(F)c1=O	-	-	-	-	-5.3	-	-	-	-	-	-
O=C(CCN1CCN2CCCC2C1)N1c2ccccc2Sc2ccc(Cl)cc21 (stereo not given)	-	-	-	-	-	.	.	.	.	.	.
O=C(Cn1c(NCCCO)nc2ccccc21)c1ccc(F)cc1	-	-	-	-	-	.	.	.	.	.	.
Cc1cc(C)c(OCCCNC2CCCC2)c(Br)c1	-	12	-	-	-5.4	201%	-	43%	54%	-	94%
Nc1c(C(=O)c2ccccc2)sc2nsc(SCCN3CCCC3)c12	86	65	-	-	-	+	-	272%	36%	-	513%
COc1cccc(CC(=O)NC2CCCN(Cc3ccccc3F)C2)c1 (stereo not given)	-	-	-	-	-	.	.	.	.	.	.
COc1cccc(NC(=O)CC2C(=O)NC3CCCCC3N2C(=O)c2ccccc2)c1 (stereo not given)	-	-	-	-	-	.	.	.	.	.	.
CC(C)CC(=O)CC1(O)C(=O)Nc2ccccc21 (stereo not given)	-	-	-	-	-	.	.	.	.	.	.
COc1ccc(C(=O)NC(=S)N(CCC(C)C)c2c(N)n(Cc3ccccc3)c(=O)[nH]c2=O)cc1	-	-	-	-	-5.5	-	-	-	-	-	-
CC(C)(C)n1nnnc1C(c1cc2cc3c(cc2[nH]c1=O)OCCO3)N1CCSCC1 (stereo not given)	-	-	-	-	-5.17	-	-	-	-	52.5%	.
Oc1ccc(Cl)cc1Cc1cc(Cl)ccc1O	-	-	-	-	-5.12	-	69.0%	-12.5%	63.0%	66.5%	-
O=C(CN1CCCC1)N1c2ccccc2Sc2ccc(Cl)cc21	-	-	-	-	-5.5	96%	-	14%	47%	60%	.
CN(C)C(CNc1ccc(S(C)(=O)=O)cc1[N+](=O)[O-])Cc1ccccc1 (stereo not given)	-	-	-	-	-5.09	-	-	-	31.5%	-	-
CCN(CC)CCNC(=O)c1ccc(NC(=O)c2ccc(Cl)c(S(=O)(=O)N3CCCCCC3)c2)cc1	-	-	-	-	-6	113%	76%	12%	-	42%	.
CCCCN(C)CCNC(=O)c1nn(-c2ccc(OC)cc2)c(=O)c2c1c1ccccc1n2C	-	-	-	-	-5.7	-	-	-16%	68%	-	-
COc1ccc(Oc2cccc(Cl)c2CNC(=O)c2ccccc2C(=O)O)cc1	-	-	-	-	-	.	.	.	.	.	.
CC(C)(C)c1ccc(C2=CSC3=NCCN23)cc1	-	-	-	-	-	.	.	.	.	.	.
CCc1cc(=O)oc2c(C)c(OCC(=O)NC3CC(C)(C)NC(C)(C)C3)ccc12	-	-	-	-	-5.7	-150%	-	-31%	36%	38%	-
COc1ccc(CC(=O)NNC(=O)c2cc(C)oc2C)cc1OC	-	-	-	-	-	.	.	.	.	.	.
CC(C)C(O)(C#CCN1CCCCCC1)c1ccccc1 (stereo not given)	-	-	-	-	-7.12	.	.	.	.	60.7%	.	TRPC4 spec 2=-;TRPC4 spec=13.0%;HEK293 MPD ctr 2-1=-;HEK293 MPD ctr-1=10.5%
